Test results published in ChEMBL document CHEMBL2040809, “Synthesis and biological activity evaluation of cytidine-5'-deoxy-5-fluoro-N-[(alkoxy/aryloxy)] carbonyl-cyclic 2',3'-carbonates” (Eur J Med Chem, 2012).
≈ marks a conversion by molar mass, not a printed value.

Tests used:
[1] = test system: Salmonella typhimurium; experiment: Mutagenic activity in Salmonella typhimurium TA1537 at 0.312 to 5 mg/plate preincubated for 20 mins before addition in presence of liver S9 mixture; type: toxicity, organism-based; conditions: salmonella enterica subsp. enterica serovar typhimurium
Summary of the method: (§1)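 Pre-incubation trial (Trial II) with histidine-dependent auxotrophs. Test solution is pre-incubated with bacterial suspension and S9 mix (10% v/v) or substitution buffer before plating on selective agar. Revertant colonies are counted against the concurrent vehicle control. Triplicate plates per dose and per control (negative, vehicle, positive reference mutagens).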

[2] = test system: HeLa; experiment: Cytotoxicity against human HeLa cells after 3 days MTT assay; type: functional, cell-based; conditions: 72 h
Summary of the method: (§2)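 Cells held as monolayers in DMEM with 10% supplement. Seeded in 96-well plates on day 0 at densities set by doubling time: 1 × 10⁴/mL for HeLa and NCI-69, 2 × 10⁴/mL for MCF-7, 3 × 10⁴/mL for PZ-HPV-7. Five dilutions (10⁻⁸–5 × 10⁻⁶ mol/l), freshly prepared, added for 72 h. Growth read by MTT (succinate dehydrogenase activity); IC50 derived.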

[3] = test system: Salmonella typhimurium; experiment: Mutagenic activity in Salmonella typhimurium TA98 at 0.312 to 5 mg/plate preincubated for 20 mins before addition in presence of liver S9 mixture; type: toxicity, organism-based; conditions: salmonella enterica subsp. enterica serovar typhimurium; summary of the method: as §1
[4] = test system: Salmonella typhimurium; experiment: Mutagenic activity in Salmonella typhimurium TA102 at 0.312 to 5 mg/plate preincubated for 20 mins before addition in presence of liver S9 mixture; type: toxicity, organism-based; conditions: salmonella enterica subsp. enterica serovar typhimurium; summary of the method: as §1
[5] = test system: Salmonella typhimurium; experiment: Mutagenic activity in Salmonella typhimurium TA100 at 0.312 to 5 mg/plate measured after incubation of upside down for 48 hrs in presence of liver S9 mixture; type: toxicity, organism-based; conditions: salmonella enterica subsp. enterica serovar typhimurium, s9, 48 h
Summary of the method: (§3)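 Plate incorporation trial (Trial I) with histidine-dependent auxotrophs. Revertant colonies are counted against the concurrent vehicle control. Each dose and each control, including negative, vehicle and positive reference mutagens, run in triplicate plates.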

[6] = test system: Salmonella typhimurium; experiment: Mutagenic activity in Salmonella typhimurium TA1535 at 0.312 to 5 mg/plate measured after incubation of upside down for 48 hrs in presence of liver S9 mixture; type: toxicity, organism-based; conditions: salmonella enterica subsp. enterica serovar typhimurium, s9, 48 h; summary of the method: as §3
[7] = test system: Salmonella typhimurium; experiment: Mutagenic activity in Salmonella typhimurium TA98 at 0.312 to 5 mg/plate measured after incubation of upside down for 48 hrs in presence of liver S9 mixture; type: toxicity, organism-based; conditions: salmonella enterica subsp. enterica serovar typhimurium, s9, 48 h; summary of the method: as §3
[8] = test system: Salmonella typhimurium; experiment: Mutagenic activity in Salmonella typhimurium TA100 at 0.312 to 5 mg/plate preincubated for 20 mins before addition in presence of liver S9 mixture; type: toxicity, organism-based; conditions: salmonella enterica subsp. enterica serovar typhimurium; summary of the method: as §1
[9] = test system: Salmonella typhimurium; experiment: Mutagenic activity in Salmonella typhimurium TA1535 at 0.312 to 5 mg/plate measured after incubation of upside down for 48 hrs in absence of liver S9 mixture; type: toxicity, organism-based; conditions: salmonella enterica subsp. enterica serovar typhimurium; summary of the method: as §3
[10] = test system: Salmonella typhimurium; experiment: Mutagenic activity in Salmonella typhimurium TA100 at 0.312 to 5 mg/plate preincubated for 20 mins before addition in absence of liver S9 mixture; type: toxicity, organism-based; conditions: salmonella enterica subsp. enterica serovar typhimurium; summary of the method: as §1
[11] = test system: Salmonella typhimurium; experiment: Mutagenic activity in Salmonella typhimurium TA1537 at 0.312 to 5 mg/plate measured after incubation of upside down for 48 hrs in presence of liver S9 mixture; type: toxicity, organism-based; conditions: salmonella enterica subsp. enterica serovar typhimurium, s9, 48 h; summary of the method: as §3
[12] = Cytotoxicity against human PZ-HPV-7 cells after 3 days MTT assay; type: functional, cell-based; conditions: 72 h; summary of the method: as §2
[13] = test system: NCI-H69; experiment: Cytotoxicity against human NCI-H69 cells after 3 days MTT assay; type: functional, cell-based; conditions: NCI-H69, 72 h; summary of the method: as §2
[14] = test system: Salmonella typhimurium; experiment: Mutagenic activity in Salmonella typhimurium TA1537 at 0.312 to 5 mg/plate preincubated for 20 mins before addition in absence of liver S9 mixture; type: toxicity, organism-based; conditions: salmonella enterica subsp. enterica serovar typhimurium; summary of the method: as §1
[15] = test system: Salmonella typhimurium; experiment: Mutagenic activity in Salmonella typhimurium TA102 at 0.312 to 5 mg/plate preincubated for 20 mins before addition in absence of liver S9 mixture; type: toxicity, organism-based; conditions: salmonella enterica subsp. enterica serovar typhimurium; summary of the method: as §1
[16] = test system: Salmonella typhimurium; experiment: Mutagenic activity in Salmonella typhimurium TA98 at 0.312 to 5 mg/plate preincubated for 20 mins before addition in absence of liver S9 mixture; type: toxicity, organism-based; conditions: salmonella enterica subsp. enterica serovar typhimurium; summary of the method: as §1
[17] = test system: Salmonella typhimurium; experiment: Mutagenic activity in Salmonella typhimurium TA1535 at 0.312 to 5 mg/plate preincubated for 20 mins before addition in absence of liver S9 mixture; type: toxicity, organism-based; conditions: salmonella enterica subsp. enterica serovar typhimurium; summary of the method: as §1
[18] = test system: L1210; experiment: Antitumor activity against mouse L1210 cells xenografted in BDF-1 mouse assessed as increase in mean survival time at 1.5 mmol/kg, po qd for 2 weeks; type: functional
Summary of the method: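 Male BDF-1 mice inoculated intraperitoneally on day 0 with L1210 leukemia cells (1 × 10⁶/mL). Cells were kept in RPMI 1640 with 10% fetal bovine serum at 37 °C, 5% CO₂, subcultured once or twice weekly, and resuspended in PBS. Compounds were given orally, with maximum doses set from acute toxicity. Read-out was mean survival time versus untreated control.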

[19] = test system: Salmonella typhimurium; experiment: Mutagenic activity in Salmonella typhimurium TA102 at 0.312 to 5 mg/plate measured after incubation of upside down for 48 hrs in presence of liver S9 mixture; type: toxicity, organism-based; conditions: salmonella enterica subsp. enterica serovar typhimurium, s9, 48 h; summary of the method: as §3
[20] = test system: Salmonella typhimurium; experiment: Mutagenic activity in Salmonella typhimurium TA1537 at 0.312 to 5 mg/plate measured after incubation of upside down for 48 hrs in absence of liver S9 mixture; type: toxicity, organism-based; conditions: salmonella enterica subsp. enterica serovar typhimurium; summary of the method: as §3
[21] = test system: Salmonella typhimurium; experiment: Mutagenic activity in Salmonella typhimurium TA98 at 0.312 to 5 mg/plate measured after incubation of upside down for 48 hrs in absence of liver S9 mixture; type: toxicity, organism-based; conditions: salmonella enterica subsp. enterica serovar typhimurium; summary of the method: as §3
[22] = test system: Salmonella typhimurium; experiment: Mutagenic activity in Salmonella typhimurium TA100 at 0.312 to 5 mg/plate measured after incubation of upside down for 48 hrs in absence of liver S9 mixture; type: toxicity, organism-based; conditions: salmonella enterica subsp. enterica serovar typhimurium; summary of the method: as §3
[23] = test system: Salmonella typhimurium; experiment: Mutagenic activity in Salmonella typhimurium TA102 at 0.312 to 5 mg/plate measured after incubation of upside down for 48 hrs in absence of liver S9 mixture; type: toxicity, organism-based; conditions: salmonella enterica subsp. enterica serovar typhimurium; summary of the method: as §3
[24] = test system: Salmonella typhimurium; experiment: Mutagenic activity in Salmonella typhimurium TA1535 at 0.312 to 5 mg/plate preincubated for 20 mins before addition in presence of liver S9 mixture; type: toxicity, organism-based; conditions: salmonella enterica subsp. enterica serovar typhimurium; summary of the method: as §1
[25] = test system: MCF7; experiment: Cytotoxicity against human MCF7 cells after 3 days MTT assay; type: functional, cell-based; conditions: MCF7, 72 h; summary of the method: as §2
[26] = test system: L1210; experiment: Antitumor activity against mouse L1210 cells xenografted in BDF-1 mouse assessed as increase in mean survival time at 0.16 mmol/kg, po administered 5 days in a week for 3 weeks
[27] = test system: L1210; experiment: Antitumor activity against mouse L1210 cells xenografted in BDF-1 mouse assessed as increase in mean survival time at 0.080 mmol/kg, po administered 5 days in a week for 3 weeks

| SMILES | Activity [1] | IC50 [2] | Activity [3] | Activity [4] | Activity [5] | Activity [6] | Activity [7] | Activity [8] | Activity [9] | Activity [10] | Activity [11] | IC50 [12] | IC50 [13] | Activity [14] | Activity [15] | Activity [16] | Activity [17] | MST [18] | Activity [19] | Activity [20] | also measured |
| --- | --- | --- | --- | --- | --- | --- | --- | --- | --- | --- | --- | --- | --- | --- | --- | --- | --- | --- | --- | --- | --- |
| CCCCCOC(=O)Nc1nc(=O)n([C@@H]2O[C@H](C)[C@H]3OC(=O)O[C@H]32)cc1F | Non-toxic | 0.08 mg/L (≈ 0.208 µM) | Non-toxic | Non-toxic | Non-toxic | Non-toxic | Non-toxic | Non-toxic | Non-toxic | Non-toxic | Non-toxic | 140 mg/L (≈ 363 µM) | 180 mg/L (≈ 467 µM) | Non-toxic | Non-toxic | Non-toxic | Non-toxic | 17.3 days | Non-toxic | Non-toxic | Activity [21]: Non-toxic; Activity [22]: Non-toxic; Activity [23]: Non-toxic; Activity [24]: Non-toxic; IC50 [25]: 80 mg/L (≈ 208 µM) |
| CCCCCOC(=O)Nc1nc(=O)n([C@@H]2O[C@H](C)[C@@H](O)[C@H]2O)cc1F [CAPECITABINE] | Non-toxic | 0.05 mg/L (≈ 0.139 µM) | Non-toxic | Non-toxic | Non-toxic | Non-toxic | Non-toxic | Non-toxic | Non-toxic | Non-toxic | Non-toxic | 160 mg/L (≈ 445 µM) | 300 mg/L (≈ 835 µM) | Non-toxic | Non-toxic | Non-toxic | Non-toxic | 12.8 days | Non-toxic | Non-toxic | MST [26]: 19.6 days; Activity [21]: Non-toxic; Activity [22]: Non-toxic; MST [27]: 20.3 days; Activity [23]: Non-toxic; Activity [24]: Non-toxic; IC50 [25]: 710 mg/L (≈ 1980 µM) |
